Screening results from PubChem BioAssay.
TRPC4 PAM = allosterically enhances the mouse TRPC4 cation channel | Q9QUQ5 | HEK293 TRPC4beta/mu-opioid, DAMGO EC20, Fluo-4 Ca2+ flux; stronger effect = higher value | B-score at 10 µM | hit rate 0.42% among 310,000 | AID 2227;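 active means B-score of calcium response area above 5 SD of library B-scores, with initial fluorescence ratio within 5 SD of library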;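 further: B-score of integrated fluorescence ratio over time as area under calcium response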
TRPC4 inh = inhibitors of mouse TRPC4 channel; hit rate 0.39% among 300,000; HEK293 TRPC4beta/mu-opioid, DAMGO-evoked Fluo4 calcium flux; stronger effect = lower value; B-score at 10 µM; Q9QUQ5; AID 2247;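 active means B-score over 3 SD under the library average, no early fluorescence shift, positive overall ratio signal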
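Assay system – HEK293 line stably carrying TRPC4beta and mu-opioid receptor · Doses – single dose · Detection – Fluo4 calcium-dye fluorescence, kinetic read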
TRPC6 act = activates the mouse TRPC6 cation channel; HEK293-TRPC6 membrane potential dye fluorescence; stronger effect = higher value; B-score at 10 µM; hit rate 0.13% among 310,000;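 active means B-score of the integrated fluorescence ratio above library mean plus 3 SD, and starting fluorescence ratio within library mean plus 5 SD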;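 further: higher score means more depolarization so channel activation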
Target sequence (Q61143 whole entry, looked up): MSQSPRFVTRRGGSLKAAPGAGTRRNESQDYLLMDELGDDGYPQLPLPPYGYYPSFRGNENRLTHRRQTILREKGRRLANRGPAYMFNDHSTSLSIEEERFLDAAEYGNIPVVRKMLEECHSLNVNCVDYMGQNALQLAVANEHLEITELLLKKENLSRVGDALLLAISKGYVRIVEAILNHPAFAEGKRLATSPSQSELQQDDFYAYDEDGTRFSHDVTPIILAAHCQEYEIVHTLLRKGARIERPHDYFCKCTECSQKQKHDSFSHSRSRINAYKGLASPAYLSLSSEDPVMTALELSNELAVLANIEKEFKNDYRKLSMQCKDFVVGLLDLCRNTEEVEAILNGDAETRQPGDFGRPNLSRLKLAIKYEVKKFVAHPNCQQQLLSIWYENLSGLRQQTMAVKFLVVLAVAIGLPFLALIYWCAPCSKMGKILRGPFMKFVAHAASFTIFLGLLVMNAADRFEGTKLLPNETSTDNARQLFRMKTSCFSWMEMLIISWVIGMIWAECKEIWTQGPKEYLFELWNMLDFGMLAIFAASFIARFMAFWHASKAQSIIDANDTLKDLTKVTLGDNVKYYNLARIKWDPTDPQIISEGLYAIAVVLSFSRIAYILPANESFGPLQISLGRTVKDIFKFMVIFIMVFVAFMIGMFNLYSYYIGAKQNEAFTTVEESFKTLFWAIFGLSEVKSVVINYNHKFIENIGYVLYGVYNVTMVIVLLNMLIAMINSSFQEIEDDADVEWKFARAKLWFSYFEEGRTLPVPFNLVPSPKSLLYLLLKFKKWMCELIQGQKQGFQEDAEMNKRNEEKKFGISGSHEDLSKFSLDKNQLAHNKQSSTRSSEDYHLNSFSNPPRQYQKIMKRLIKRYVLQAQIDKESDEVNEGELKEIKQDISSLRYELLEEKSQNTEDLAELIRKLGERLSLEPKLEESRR
TRPC4 act = TRPC4 (mouse) channel activation; Q9QUQ5; B-score at 10 µM; hit rate 0.49% among 310,000; AID 2237; HEK293 TRPC4beta/mu-opioid, Fluo4 calcium fluorescence; stronger effect = higher value;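 active means B-score above 5 SD of library B-scores, and initial fluorescence ratio not above library mean plus 5 SD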;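 further: positive B-score marks a calcium rise read as TRPC4 activation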
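Test system: HEK293 cells stably co-expressing mouse TRPC4beta and mu-opioid receptor | Schedule: Fluo4 dye loading 45 min at room temperature, 110 s recording | Measured by: Kinetic Fluo4 calcium fluorescence, 5 s baseline at 1 Hz | Evaluation: B score of integrated ratio | Controls: Buffer (low) and maximal DAMGO (high)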
TRPC6 inhibitor = blocks the mouse TRPC6 cation channel | HEK293-TRPC6, membrane potential dye, ACh-evoked depolarization; stronger effect = lower value | B-score at 10 µM | hit rate 1.1% among 310,000 | AID 2553;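 active means B-score under library mean minus 3 SD, initial fluorescence not abnormally high, positive integrated signal ratio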;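 further: B-score derived from integrated fluorescence ratio over the kinetic read; more negative B-score means stronger inhibition of depolarization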
TRPC4 sel inh 2 = second check of whether TRPC6 inhibitors also affect mouse TRPC4; shares compounds with TRPC6 inhibitor; HEK293 TRPC4/MOR, membrane potential dye fluorescence; channel activated by saturating DAMGO dose; inhibition, % at 10 µM; hit rate 42% among 920;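 active means compounds whose fluorescence signal differed from control wells by over 3 SD, either direction, in both duplicate plates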
TRPC4 spec = tests whether TRPC6 inhibitors also affect mouse TRPC4; shares compounds with TRPC6 inhibitor; HEK293 TRPC4/mu-opioid, membrane potential fluorescence; activity change, negative = inhibition, % at 10 µM; hit rate 61% among 920; AID 2777;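 active means rise or fall in signal beyond 3 SD of buffer-only wells in both replicate plates, either sign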;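 further: integrated kinetic ratio of fluorescence range over baseline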
HEK293 MPD ctr 2-1 = second check of TRPC6 inhibitor effects in parental HEK293 cells. shares compounds with TRPC6 inhibitor. signal change vs control, % at 10 µM. parental HEK293 membrane potential dye fluorescence; maximal acetylcholine challenge after compound addition. AID 2779. hit rate 31% among 920;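 active means membrane potential signal moving either way by over 3 SD of the maximum-effect control, in both duplicate plates, meaning non-specific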
HEK293 MPD ctr-1 = counter-screen for TRPC6 inhibitors: effect in parental HEK293 cells; shares compounds with TRPC6 inhibitor; parental HEK293 membrane potential dye fluorescence; membrane potential signal change, % at 10 µM; hit rate 60% among 920;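 active means membrane potential signal shifting up or down by more than 3 SD of buffer-only wells, on both duplicate plates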
HEK293 MPD ctr-2 = checks TRPC6 modulator effects in parental HEK293 cells | shares compounds with TRPC6 inhibitor | membrane potential dye fluorescence | membrane potential signal change, % at 10 µM | hit rate 51% among 2,400 | AID 488924;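 active means membrane potential signal moves up or down beyond 5 SD from buffer-only wells, on both duplicate plates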
HEK293 MPD ctr 2-2 = second check of TRPC6 modulator effects in parental HEK293 cells; shares compounds with TRPC6 inhibitor; membrane potential dye fluorescence; after compound, maximal acetylcholine stimulation; inhibition, % at 10 µM; hit rate 14% among 2,400; AID 488926;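 active means membrane potential signal drops by more than 5 SD from the mean control signal, in both duplicate plates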;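 further: plate controls were acetylcholine ECmax control wells for no effect and buffer only wells for full effect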
TRPC4/MOR mod = tests whether TRPC6 modulators also affect mouse TRPC4; percent change from control (negative = decrease, positive = increase), % at 10 µM; shares compounds with TRPC6 inhibitor; hit rate 69% among 2,400; HEK293 TRPC4/mu-opioid, membrane potential fluorescence;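 active means membrane potential signal moved up or down beyond 5 SD of buffer control wells, in both duplicate plates, actives on both sides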;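 further: plate controls were assay buffer wells for no effect and DAMGO maximal-effect wells for full effect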
TRPC4/MOR inh 2 = second check of whether TRPC6 modulators also affect mouse TRPC4; shares compounds with TRPC6 inhibitor; HEK293 TRPC4/mu-opioid, membrane potential dye fluorescence; stimulated with maximal-effect DAMGO; inhibition, % at 10 µM; hit rate 55% among 2,400; AID 488928;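 active means drop in membrane potential signal beyond 5 SD of the control wells in both duplicate plates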;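 further: TRPC4 counter screen for TRPC6 hits run under conditions tuned for TRPC6 not TRPC4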
TRPC6 block conf = mouse TRPC6 inhibitor confirmation; shares compounds with TRPC6 inhibitor; HEK293-TRPC6, membrane potential dye, ACh-evoked depolarization; inhibition, % at 10 µM; hit rate 43% among 3,300; AID 488960;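 active means fluorescence ratio falls more than 5 SD below the full-stimulation control mean, in both duplicate runs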;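 further: integrated fluorescence ratio of peak minus minimum over baseline after agonist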
TRPC6 act conf = confirmation of mouse TRPC6 activators. hit rate 11% among 2,800. shares compounds with TRPC6 inhibitor. HEK293-TRPC6 membrane potential dye fluorescence, FDSS. activation, % at 10 µM;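 active means ratio signal rise beyond 5 SD above unstimulated control wells' mean, seen in both duplicate runs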;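 further: plate controls were buffer EC0 wells for no effect and acetylcholine ECmax response for full effect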
Numbers without * were called inactive; i = inactive; . = not tested or not shown. Most compounds without a hit are left out; they make up all but 2.3% or so of the library.

SMILES	TRPC4 PAM	TRPC4 inh	TRPC6 act	TRPC4 act	TRPC6 inhibitor	HEK293 MPD ctr-2	HEK293 MPD ctr 2-2	TRPC4/MOR mod	TRPC4/MOR inh 2	TRPC6 block conf	TRPC6 act conf	others
CN1C(=O)CC(C(=O)O)SC1=Nc1cccc(C(F)(F)F)c1 (configuration not stated)	i	i	i	i	i	.	.	.	.	.	.
Cc1cc(C)n2nc(C(=O)OCC(=O)N(C)C3CCCCC3)nc2n1	i	i	i	i	i	.	.	.	.	.	.
Cc1ccc(N2CC(O)(c3cccs3)[N+]3=C2CCCC3)cc1 (configuration not stated)	i	i	i	i	-5.2*	104%*	i	16%*	38%*	i	.
COc1ccc(OC)c(Cc2nnc(CCC(=O)NCc3ccc(C)s3)o2)c1	i	i	i	i	i	.	.	.	.	.	.
COC(=O)C1=NN(C(=O)c2ccc(C)cc2)C(O)(c2ccc(Cl)cc2)C1 (configuration not stated)	i	i	34*	102*	-6.6*	421%*	i	82%*	i	77%*	298%*
O=C(Cc1ccccc1)N/N=C/c1cc(Br)cc(Br)c1O	i	i	i	i	i	.	.	.	.	.	.
c1cnc(-c2noc(CN3CCN(C4CCCC4)CC3)n2)cn1	i	i	i	i	i	.	.	.	.	.	.
CC(=O)Nc1ccc2c(c1)nc(CCNC(=O)c1ccco1)n2C	i	i	i	i	i	.	.	.	.	.	.
Cc1nnc(Nc2ccccn2)c2ccccc12	i	i	i	i	-5.7*	-219%*	58%*	-36%*	46%*	63%*	i
N#Cc1c(N)nc2c(c1-c1ccccc1)CCC2	i	i	i	i	i	.	.	.	.	.	.
CCOC(=O)c1c(C)n(-c2ccc(OC)cc2)c2ccc(O)c(CN(C)C)c12	i	i	i	i	-8.8*	.	.	.	.	60%*	i	TRPC4 sel inh 2=46%*;TRPC4 spec=-17%*;HEK293 MPD ctr 2-1=i;HEK293 MPD ctr-1=-286%*
CCC(C(=O)Nc1ccccc1OC)n1c(C(=O)OC)cc2ccsc21 (configuration not stated)	15*	i	i	i	i	.	.	.	.	.	.
CN1CCCN=C1COC(=O)C(O)(c1ccccc1)C1CCCCC1 (configuration not stated)	i	i	i	i	-7*	.	.	.	.	91%*	i	TRPC4 sel inh 2=i;TRPC4 spec=0.2%*;HEK293 MPD ctr 2-1=36%*;HEK293 MPD ctr-1=i
Cc1ccc2cc(C=C(C#N)C#N)c(N3CCCCC3)nc2c1	i	i	i	i	-7.1*	.	.	.	.	i	i	TRPC4 sel inh 2=i;TRPC4 spec=i;HEK293 MPD ctr 2-1=i;HEK293 MPD ctr-1=i
O=C(NC(Nc1ncc(S(=O)(=O)c2ccc([N+](=O)[O-])cc2)s1)(C(F)(F)F)C(F)(F)F)c1ccc(Cl)cc1	i	i	i	i	-8.2*	.	.	.	.	68%*	i	TRPC4 sel inh 2=65%*;TRPC4 spec=9.8%*;HEK293 MPD ctr 2-1=i;HEK293 MPD ctr-1=5.0%*
Cc1cccc2c(N)c3c(nc12)N(C)CC3	i	i	i	i	-5.5*	-154%*	91%*	-36%*	81%*	78%*	i
Cc1ccc(C(=O)Nc2cccnc2)cc1Cl	i	i	i	i	i	.	.	.	.	.	.
Cc1cc(N2CCCCC2)nc2ccc(NC(=O)c3ccc(Br)o3)cc12	i	i	i	i	-8.8*	.	.	.	.	51%*	i	TRPC4 sel inh 2=72%*;TRPC4 spec=-31%*;HEK293 MPD ctr 2-1=i;HEK293 MPD ctr-1=-332%*
CC1C/C(=N/Nc2nc3ccccc3[nH]2)CC(C)(C)C1 (configuration not stated)	i	i	i	i	-5.4*	i	i	i	48%*	i	i
O=C(O)CCCn1cc(NC(=O)c2sc3ccccc3c2Cl)cn1	i	i	i	i	i	.	.	.	.	.	.
CC(C)Oc1ccc(C(=O)Nc2ccc(N3CCCCC3)cc2)cc1	i	i	i	i	-5.9*	i	i	i	i	i	i
COC(=O)c1sccc1NC(=S)N1CCN(c2cc(C)ccc2C)CC1	i	i	i	i	i	.	.	.	.	.	.
COc1ccc(-c2cc(C(F)(F)F)c(C#N)c(SCC(=O)O)n2)cc1OC	i	i	i	i	i	.	.	.	.	.	.
Cc1ccc(NC(=O)CC(O)(C(F)(F)F)C(F)(F)F)c(Br)c1	i	i	i	i	-6.1*	i	i	i	i	i	.
CCC(C)NS(=O)(=O)c1ccc(NC(=O)C2CCN(C(=O)c3ccco3)CC2)cc1 (configuration not stated)	i	i	i	i	i	.	.	.	.	.	.
COc1ccc(C(=O)Nc2cc([N+](=O)[O-])ccc2N2CCN(C)CC2)cc1	i	i	i	i	-17*	-386%*	111%*	-60%*	82%*	86%*	i
Cc1ccc(NC(=O)CSCC(=O)OCc2cc(=O)oc3cc(O)ccc23)c(C)c1	i	i	i	i	i	.	.	.	.	.	.
